According to ChEMBL document CHEMBL1125331, “6-Hydroxy-3-n-propyl-2,3,4,5-tetrahydro-1H-3-benzazepine and analogs: new centrally acting 5-HT1A receptor agonists” (J Med Chem, 1992):

Key:
Rattus norvegicus [1] = experiment: Effect evaluated in vivo on 5-HTP accumulation in NE-rich hemispheres at a 25 dose uM/kg(sc); assay type: functional
Procedure, shortened: (§1)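 Male Sprague-Dawley rats (200–300 g) were pretreated with reserpine 5 mg/kg sc 18 h beforehand. Test drug was given at neutral pH, 5 mL/kg. Aromatic amino acid decarboxylase was blocked with NSD 1015. 5-HTP in the dissected brain region was assayed by HPLC with electrochemical detection.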

D(2) dopamine receptor = D(2) dopamine receptor (Rattus norvegicus, UniProt P61169); experiment: Inhibitory activity against Dopamine receptor D2 in rats using [3H]spiperone as radioligand
Sequence of D(2) dopamine receptor (P61169 whole entry): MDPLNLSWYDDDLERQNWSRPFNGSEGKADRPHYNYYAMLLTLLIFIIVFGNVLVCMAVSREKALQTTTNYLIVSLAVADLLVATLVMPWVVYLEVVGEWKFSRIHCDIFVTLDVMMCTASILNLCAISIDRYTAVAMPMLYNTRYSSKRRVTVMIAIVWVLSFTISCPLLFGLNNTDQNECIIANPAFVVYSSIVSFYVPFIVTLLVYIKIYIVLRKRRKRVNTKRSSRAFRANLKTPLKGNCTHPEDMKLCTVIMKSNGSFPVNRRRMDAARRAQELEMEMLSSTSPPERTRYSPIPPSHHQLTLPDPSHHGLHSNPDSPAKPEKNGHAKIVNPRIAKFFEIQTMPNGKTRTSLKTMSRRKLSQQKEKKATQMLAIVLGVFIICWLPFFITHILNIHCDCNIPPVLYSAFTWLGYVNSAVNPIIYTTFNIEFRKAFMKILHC
Procedure, shortened: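 Rat striatal membranes in 50 mM potassium phosphate buffer pH 7.4 were incubated with 0.5 nM [3H]spiperone for 10 min at 37 °C. Specific binding was defined with 10 μM 6,7-ADTN.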

Rattus norvegicus [2] = experiment: Effect evaluated in vivo on 5-HTP accumulation in NE-rich hemispheres at a 1.56 dose uM/kg(sc); assay type: functional; procedure, shortened: as §1
Rattus norvegicus [3] = experiment: Effect evaluated in vivo on 5-HTP accumulation in limbic system at a dose 100 umol/kg (s.c.); assay type: functional
Procedure, shortened: (§2)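 Male Sprague-Dawley rats (200–300 g) were pretreated with reserpine 5 mg/kg sc 18 h before. Test compound was given sc at 5 mL/kg in neutral solution. 5-HT synthesis rate was indexed by […] 5-HTP accumulation after decarboxylase inhibition with NSD 1015, measured by HPLC-electrochemical detection. Dose-response used 4–6 dose levels, n = 4.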

Rattus norvegicus [4] = experiment: Effect evaluated in vivo on 5-HTP accumulation in corpus striatum at a dose 1.56 umol/kg (s.c.); assay type: functional; procedure, shortened: as §1
Rattus norvegicus [5] = experiment: Effect evaluated in vivo on 5-HTP accumulation in corpus striatum at a dose 25 umol/kg (s.c.); assay type: functional; procedure, shortened: as §1
Rattus norvegicus [6] = experiment: Effect evaluated in vivo on 5-HTP accumulation in limbic system at a dose 0.39 umol/kg (s.c.); assay type: functional; procedure, shortened: as §1
Rattus norvegicus [7] = experiment: Effect evaluated in vivo on 5-HTP accumulation in NE-rich hemispheres at a 100 dose uM/kg(sc); assay type: functional; procedure, shortened: as §1
Rattus norvegicus [8] = experiment: Effect evaluated in vivo on 5-HTP accumulation in limbic system at a dose 25 umol/kg (s.c.); assay type: functional; procedure, shortened: as §2
Rattus norvegicus [9] = experiment: Effect evaluated in vivo on 5-HTP accumulation in NE-rich hemispheres at a 0.20 dose uM/kg(sc); assay type: functional; procedure, shortened: as §1
Rattus norvegicus [10] = experiment: Effect evaluated in vivo on 5-HTP accumulation in corpus striatum at a dose 100 umol/kg (s.c.); assay type: functional; procedure, shortened: as §1
Rattus norvegicus [11] = experiment: Effect evaluated in vivo on 5-HTP accumulation in limbic system at a dose 0.20 umol/kg (s.c.); assay type: functional; procedure, shortened: as §1
Rattus norvegicus [12] = experiment: Effect evaluated in vivo on 5-HTP accumulation in NE-rich hemispheres at a 0.39 dose uM/kg(sc); assay type: functional; procedure, shortened: as §1
Rattus norvegicus [13] = experiment: Effect evaluated in vivo on 5-HTP accumulation in corpus striatum at a dose 0.39 umol/kg (s.c.); assay type: functional; procedure, shortened: as §1
Rattus norvegicus [14] = experiment: Effect evaluated in vivo on 5-HTP accumulation in corpus striatum at a dose 0.20 umol/kg (s.c.); assay type: functional; procedure, shortened: as §1
Rattus norvegicus [15] = experiment: Effect evaluated in vivo on 5-HTP accumulation in limbic system at a dose 1.56 umol/kg (s.c.); assay type: functional; procedure, shortened: as §2
Rattus norvegicus [16] = experiment: Effect evaluated in vivo on 5-HTP accumulation in limbic system after subcutaneous administration; assay type: functional; settings: sc; procedure, shortened: as §1
Rattus norvegicus [17] = experiment: Effect evaluated in vivo on 5-HTP accumulation in limbic system at a dose 50 umol/kg (s.c.); assay type: functional; procedure, shortened: as §2
Rattus norvegicus [18] = experiment: Effect evaluated in vivo on 5-HTP accumulation in limbic system at a dose 0.80 umol/kg (s.c.); assay type: functional; procedure, shortened: as §2
Rattus norvegicus [19] = experiment: Effect evaluated in vivo on 5-HTP accumulation in NE-rich hemispheres at a 50 dose uM/kg(sc); assay type: functional; procedure, shortened: as §1
Rattus norvegicus [20] = experiment: Effect evaluated in vivo on 5-HTP accumulation in corpus striatum after subcutaneous administration; assay type: functional; settings: sc; procedure, shortened: as §1
Rattus norvegicus [21] = experiment: Effect evaluated in vivo on 5-HTP accumulation in corpus striatum at a dose 0.80 umol/kg (p.o.); assay type: functional; procedure, shortened: as §1
Rattus norvegicus [22] = experiment: Effect evaluated in vivo on 5-HTP accumulation in limbic system at a dose 12.5 umol/kg (p.o.); assay type: functional
Procedure, shortened: (§3)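 Oral dosing in male Sprague-Dawley rats (200–300 g) pretreated with reserpine 5 mg/kg sc 18 h before. After decarboxylase inhibition with NSD 1015, brain 5-HTP or dopa accumulation (HPLC-electrochemical detection) indexed 5-HT synthesis, DA synthesis (limbic) or NE synthesis (hemispheres, mainly cortex).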

Rattus norvegicus [23] = experiment: Effect evaluated in vivo on 5-HTP accumulation in corpus striatum after perioral administration; assay type: functional; procedure, shortened: as §1
Rattus norvegicus [24] = experiment: Effect evaluated in vivo on 5-HTP accumulation in limbic system at a dose 0.80 umol/kg (p.o.); assay type: functional; procedure, shortened: as §3
Rattus norvegicus [25] = experiment: Effect evaluated in vivo on 5-HTP accumulation in corpus striatum at a dose 50 umol/kg (s.c.); assay type: functional; procedure, shortened: as §1
Rattus norvegicus [26] = experiment: The compound was tested in vivo for locomotor activity in rats at 50 umol/kg after perioral administration; assay type: functional
Procedure, shortened: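 Reserpine-pretreated rats (5 mg/kg sc, 18 h before) received test compound orally. Photocell motility counts were accumulated over 30 min, and gross behaviour, including 5-HT syndrome, was observed.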

Rattus norvegicus [27] = experiment: Effect evaluated in vivo on 5-HTP accumulation in limbic system at a dose 3.1 umol/kg (s.c.); assay type: functional; procedure, shortened: as §2
Rattus norvegicus [28] = experiment: Effect evaluated in vivo on 5-HTP accumulation in limbic system at a dose 50 umol/kg (p.o.); assay type: functional; procedure, shortened: as §3
Rattus norvegicus [29] = experiment: Effect evaluated in vivo on 5-HTP accumulation in NE-rich hemispheres after subcutaneous administration; assay type: functional; settings: sc; procedure, shortened: as §1
Rattus norvegicus [30] = experiment: The compound was tested in vivo for locomotor activity in rats at 50 umol/kg after subcutaneous administration; assay type: functional
Procedure, shortened: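 Male Sprague-Dawley rats received reserpine 5 mg/kg sc in the neck 18 h before testing. Test compound was given sc in the neck (n = 4). Rats were placed singly in photocell motility meters immediately after dosing, and counts were accumulated over 30 min (tests 9 a.m.–1 p.m.). Gross behaviour, including 5-HT syndrome, was observed throughout.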

[31] = molecular target: T1, 5-hydroxytryptamine receptor 1A (Rattus norvegicus, UniProt P19327); experiment: Inhibitory activity against 5-hydroxytryptamine 1A receptor in rats, using [3H]8-OH-DPAT as radioligand
T1 sequence (P19327 whole entry): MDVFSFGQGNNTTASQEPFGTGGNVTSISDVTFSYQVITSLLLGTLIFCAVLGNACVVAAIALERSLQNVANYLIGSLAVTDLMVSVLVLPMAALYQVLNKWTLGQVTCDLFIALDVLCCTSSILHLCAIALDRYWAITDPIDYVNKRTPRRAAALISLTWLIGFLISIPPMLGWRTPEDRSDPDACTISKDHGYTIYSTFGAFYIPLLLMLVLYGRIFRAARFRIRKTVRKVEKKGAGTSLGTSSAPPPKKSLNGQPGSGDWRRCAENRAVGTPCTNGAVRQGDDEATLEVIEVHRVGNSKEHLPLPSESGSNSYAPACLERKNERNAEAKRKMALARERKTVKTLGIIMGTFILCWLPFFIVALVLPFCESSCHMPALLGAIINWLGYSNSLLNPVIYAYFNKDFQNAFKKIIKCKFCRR
Procedure, shortened: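 Rat whole-brain membranes (minus brainstem and cerebellum) in 50 mM Tris pH 8.0 with 120 mM NaCl, 4 mM CaCl2, 4 mM MgCl2 and 10 μM pargyline. Rapid filtration, then scintillation counting. Nonspecific binding defined with 10 μM 5-HT. IC50 by semi-log plot and linear regression.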

Rattus norvegicus [32] = experiment: Effect evaluated in vivo on 5-HTP accumulation in corpus striatum at a dose 3.1 umol/kg (p.o.); assay type: functional; procedure, shortened: as §1
Rattus norvegicus [33] = experiment: Effect evaluated in vivo on 5-HTP accumulation in NE-rich hemispheres after perioral administration; assay type: functional; procedure, shortened: as §1
Rattus norvegicus [34] = experiment: Effect evaluated in vivo on 5-HTP accumulation in NE-rich hemispheres at a 3.1 dose uM/kg(sc); assay type: functional; procedure, shortened: as §1
Rattus norvegicus [35] = experiment: Effect evaluated in vivo on 5-HTP accumulation in corpus striatum at a dose 0.80 umol/kg (s.c.); assay type: functional; procedure, shortened: as §1
Rattus norvegicus [36] = experiment: Effect evaluated in vivo on 5-HTP accumulation in limbic system after perioral administration; assay type: functional; procedure, shortened: as §1
Rattus norvegicus [37] = experiment: Effect evaluated in vivo on 5-HTP accumulation in corpus striatum at a dose 50 umol/kg (p.o.); assay type: functional; procedure, shortened: as §1
Rattus norvegicus [38] = experiment: Effect evaluated in vivo on 5-HTP accumulation in NE-rich hemispheres at a 0.80 dose uM/kg(sc); assay type: functional; procedure, shortened: as §1
Rattus norvegicus [39] = experiment: Effect evaluated in vivo on 5-HTP accumulation in corpus striatum at a dose 3.1 umol/kg (s.c.); assay type: functional; procedure, shortened: as §1
Rattus norvegicus [40] = experiment: Effect evaluated in vivo on 5-HTP accumulation in corpus striatum at a dose 12.5 umol/kg (p.o.); assay type: functional; procedure, shortened: as §1
Rattus norvegicus [41] = experiment: Effect evaluated in vivo on 5-HTP accumulation in limbic system at a dose 3.1 umol/kg (p.o.); assay type: functional; procedure, shortened: as §3

SMILES: CCCN1CCc2ccc(O)cc2CC1
- Control (Rattus norvegicus [1]): 113%
- IC50 (D(2) dopamine receptor): 10 µM
- Control (Rattus norvegicus [2]): 114%
- Control (Rattus norvegicus [3]): 81%
- Control (Rattus norvegicus [4]): 110%
- Control (Rattus norvegicus [5]): 107%
- Control (Rattus norvegicus [6]): 121%
- Control (Rattus norvegicus [7]): 78%
- Control (Rattus norvegicus [8]): 105%
- Control (Rattus norvegicus [9]): 128%
- Control (Rattus norvegicus [10]): 77%
- Control (Rattus norvegicus [11]): 122%
- Control (Rattus norvegicus [12]): 119%
- Control (Rattus norvegicus [13]): 106%
- Control (Rattus norvegicus [14]): 118%
- Control (Rattus norvegicus [15]): 80%

SMILES: CCCN1CCc2c(Br)ccc(OC)c2CC1
- ED50 (Rattus norvegicus [16]): 2.7 µmol/kg
- Control (Rattus norvegicus [17]): 48%
- Control (Rattus norvegicus [18]): 118%
- Control (Rattus norvegicus [19]): 43%
- ED50 (Rattus norvegicus [20]): 3.2 µmol/kg
- IC50 (D(2) dopamine receptor): 0.68 µM
- Control (Rattus norvegicus [21]): 112%
- Control (Rattus norvegicus [22]): 76%
- ED50 (Rattus norvegicus [23]): 14 µmol/kg
- Control (Rattus norvegicus [24]): 88%
- Control (Rattus norvegicus [25]): 50%
- Locomotor activity (Rattus norvegicus [26]): 21
- Control (Rattus norvegicus [27]): 69%
- Control (Rattus norvegicus [28]): 48%
- ED50 (Rattus norvegicus [29]): 5 µmol/kg
- Locomotor activity (Rattus norvegicus [30]): 108
- IC50 [31]: 28 nM
- Control (Rattus norvegicus [9]): 102%
- Control (Rattus norvegicus [32]): 96%
- ED50 (Rattus norvegicus [33]): 21 µmol/kg
- Control (Rattus norvegicus [34]): 83%
- Control (Rattus norvegicus [35]): 130%
- Control (Rattus norvegicus [11]): 108%
- ED50 (Rattus norvegicus [36]): 13 µmol/kg
- Control (Rattus norvegicus [37]): 50%
- Control (Rattus norvegicus [38]): 111%
- Control (Rattus norvegicus [14]): 117%
- Control (Rattus norvegicus [39]): 71%
- Control (Rattus norvegicus [40]): 77%
- Control (Rattus norvegicus [41]): 90%
